Here are results for one compound from publication PMC8136437 (ACS chemical biology, 2020).

Experiment [1] relates to Rat-2 cells expressing HCK-YF. Briefly: Soft-agar colony-forming assay, Rat-2 fibroblasts transformed with HCK-YF. The experiment is classed as cell-based. The settings on record: 1 μM A-419259, soft agar, two weeks. An outline of the steps:
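Rat-2 fibroblasts infected with 293T-produced retroviruses carrying the HCK-YF codon mutagenesis library, then G-418 selected. Cells plated in soft agar (semi-solid medium) with test compound at 1.0 μM, 5,000 cells per plate, selected two weeks. Picked colonies expanded in 2D without inhibitor, then re-assayed with test compound or DMSO carrier in triplicate. Colonies Wright-Giemsa stained and counted; mean ± SE.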

The subject of experiment [2] is Rat-2 resistant clone 5-1 (HCK-YF mutant library). The format is cell-based. The settings on record: resistant clone 5-1, 1 μM A-419259 vs DMSO.
Experiment [3] addresses T1, HCK-T338H (Homo sapiens, UniProt P08631, T333H). Briefly: HCK activation loop autophosphorylation. To be noted: 293T cells, 100 and 1,000 nM A-419259. The format is cell-based.
Experiment [4] has as its target HCK-T338M (Homo sapiens, UniProt P08631, T333M). Nature of the experiment: HCK activation loop autophosphorylation. The experiment is classed as cell-based. An outline of the steps:
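Transfected human 293T cells expressing the mutant kinase were treated with the test compound at 0, 100 or 1000 nM, with DMSO as the no-inhibitor control. HCK was immunoprecipitated and immunoblotted for pY416 and total HCK, then detected with infrared-dye secondary antibodies. The pY416/HCK signal ratio was normalized to DMSO; mean ± SE of two independent experiments.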

The test system of experiment [5] is TF-1/FLT3-ITD cells expressing HCK-T338H. Nature of the experiment: Growth inhibition. The format is cell-based, human. An outline of the steps:
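TF-1 cells made cytokine-independent by retroviral FLT3-ITD transduction, then retrovirally transduced with wild-type or mutant HCK. Each population exposed to a wide range of test compound concentrations; viability read by Cell Titer-Blue. Each point in triplicate, normalized to DMSO (no inhibitor) control, plotted as mean ± SE. IC50 estimated by nonlinear regression fit of concentration-response curves.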

In experiment [6] the target is T1, HCK-T338H. Nature of the experiment: HCK activation loop autophosphorylation. The experiment is classed as cell-based. In a few lines: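 GM-CSF-dependent TF-1 cells were made cytokine-independent by retroviral FLT3-ITD, then retrovirally transduced with mutant HCK. For kinase activity, cells were exposed to 0, 30, 100 or 300 nM test compound; HCK was immunoprecipitated and blotted for pY416 and total HCK (3 independent experiments, normalized to DMSO). IC50: Cell Titer-Blue viability across a concentration range, triplicate, DMSO-normalized, nonlinear regression.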

Experiment [7] relates to Philadelphia chromosome-positive CML cells. To be noted: at concentrations that did not directly inhibit BCR-ABL; cited from earlier work.
In experiment [8] the test system is AML patient-derived xenografts. The settings on record: oral administration; cited from earlier work.
For experiment [9], the target named is kinome panel (HCK, other SRC-family members, FLT3 and other Class III receptor tyrosine kinases). The settings on record: KINOMEscan; cited from earlier work.

T1 sequence (P08631 22-526 T333H): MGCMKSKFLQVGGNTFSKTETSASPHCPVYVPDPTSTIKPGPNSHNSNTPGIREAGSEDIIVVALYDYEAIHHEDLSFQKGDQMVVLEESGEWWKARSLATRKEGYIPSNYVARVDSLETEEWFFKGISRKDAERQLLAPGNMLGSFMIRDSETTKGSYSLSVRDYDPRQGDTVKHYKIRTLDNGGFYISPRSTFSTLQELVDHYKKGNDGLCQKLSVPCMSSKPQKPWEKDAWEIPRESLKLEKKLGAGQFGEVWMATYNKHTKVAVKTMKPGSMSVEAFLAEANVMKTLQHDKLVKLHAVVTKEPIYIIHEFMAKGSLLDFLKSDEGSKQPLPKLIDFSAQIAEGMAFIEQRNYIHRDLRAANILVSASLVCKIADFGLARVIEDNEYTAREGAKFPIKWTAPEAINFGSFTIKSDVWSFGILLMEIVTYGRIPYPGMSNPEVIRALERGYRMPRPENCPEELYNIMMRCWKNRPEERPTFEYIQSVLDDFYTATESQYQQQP
Sequence of HCK-T338M (P08631 22-526 T333M): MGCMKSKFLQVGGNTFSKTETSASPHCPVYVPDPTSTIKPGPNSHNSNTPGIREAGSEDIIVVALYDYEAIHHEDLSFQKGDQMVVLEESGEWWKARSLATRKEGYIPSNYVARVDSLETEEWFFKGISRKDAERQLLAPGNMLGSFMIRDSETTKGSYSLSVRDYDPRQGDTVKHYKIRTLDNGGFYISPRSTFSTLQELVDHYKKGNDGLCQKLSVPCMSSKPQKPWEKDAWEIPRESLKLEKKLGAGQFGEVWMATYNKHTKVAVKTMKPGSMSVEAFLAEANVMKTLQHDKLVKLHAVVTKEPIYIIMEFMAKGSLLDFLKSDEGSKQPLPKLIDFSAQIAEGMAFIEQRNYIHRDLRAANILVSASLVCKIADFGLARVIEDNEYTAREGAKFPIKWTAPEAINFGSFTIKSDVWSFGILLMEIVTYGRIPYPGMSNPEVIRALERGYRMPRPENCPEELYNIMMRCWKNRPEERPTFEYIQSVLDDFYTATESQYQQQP

Usually IC50 stands for the concentration needed to halve the response being measured. Consider `CN1CCN(C2CCC(n3cc(-c4ccc(Oc5ccccc5)cc4)c4c(N)ncnc43)CC2)CC1` (stereo not shown) [A-419259], for which, in experiment [1], the “colony formation by control cells expressing HCK-YF” value is “completely blocked colony formation”. For the same compound, the “colony formation in the presence vs absence of A-419259” value in experiment [2] is listed as “equal numbers of colonies in the presence or absence of A-419259”. In addition, the “activation loop phosphorylation (pY416) of HCK-T338H” value in experiment [3] is “no change in activation loop phosphorylation”. For the same compound, the “resistance of HCK-T338M autophosphorylation to A-419259” value in [4] (293T cells, 100 nM A-419259) is recorded as “complete resistance”; in [4] (293T cells, 1,000 nM A-419259) it was “partial resistance”. In addition, the “sensitivity of TF-1/FLT3-ITD cells to growth inhibition” value in experiment [5] (HCK-T338H expression vs wild-type HCK) is given as “reduced sensitivity”. The “shift in the IC50 for growth suppression” value in [5] (HCK-T338H vs wild-type HCK in TF-1/FLT3-ITD cells) is given as 2 fold. In addition, the IC50 in [5] (read-out: IC50, growth suppression, TF-1/FLT3-ITD cells expressing HCK-T338H) was approximately 100 nM; in [6] (read-out: IC50, kinase inhibition, TF-1/FLT3-ITD cells expressing HCK-T338H) it was approximately 100 nM. Besides, the “Tyr416 phosphorylation of HCK-T338H in the presence of A-419259” value in experiment [6] (TF-1/FLT3-ITD cells, concentrations up to 100 nM) was “remained phosphorylated on Tyr416”. The “growth arrest and apoptosis of CML cells” value in experiment [7] is “induced growth arrest and apoptosis”. The “activity in mice bearing AML patient-derived xenografts” value in experiment [8] is on record as “potent activity”. Further, in experiment [9], the kinase specificity profile result is recorded as “remarkably narrow specificity profile”.
